{
  "source": "paper PMC12782866",
  "about": "(Biomolecules & Therapeutics, 2025)",
  "key": {"[1]": {"experiment": "Comparative 14-day repeated-dose toxicity study with BAY964", "type": "in vivo, male ICR mice", "conditions": "for exposure multiple: reference not defined", "summary_of_the_method": "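Male ICR mice were dosed orally once daily for 14 days under GLP. Prodrug arm: 30, 100 or 300 mg/kg in 0.1% kolliphor EL (vehicle n=6; dose groups 6 main + 3 TK). Comparator arm: 30-1000 mg/kg, with 30 mg/kg given only as single-dose TK. Endpoints were clinical signs, body weight, food/water intake, haematology, serum chemistry, organ weights and H&E histopathology. TK was sampled on days 1 and 14.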"}, "[2]": {"target": "hERG channel (Homo sapiens, UniProt Q12809)", "sequence (Q12809 whole entry)": "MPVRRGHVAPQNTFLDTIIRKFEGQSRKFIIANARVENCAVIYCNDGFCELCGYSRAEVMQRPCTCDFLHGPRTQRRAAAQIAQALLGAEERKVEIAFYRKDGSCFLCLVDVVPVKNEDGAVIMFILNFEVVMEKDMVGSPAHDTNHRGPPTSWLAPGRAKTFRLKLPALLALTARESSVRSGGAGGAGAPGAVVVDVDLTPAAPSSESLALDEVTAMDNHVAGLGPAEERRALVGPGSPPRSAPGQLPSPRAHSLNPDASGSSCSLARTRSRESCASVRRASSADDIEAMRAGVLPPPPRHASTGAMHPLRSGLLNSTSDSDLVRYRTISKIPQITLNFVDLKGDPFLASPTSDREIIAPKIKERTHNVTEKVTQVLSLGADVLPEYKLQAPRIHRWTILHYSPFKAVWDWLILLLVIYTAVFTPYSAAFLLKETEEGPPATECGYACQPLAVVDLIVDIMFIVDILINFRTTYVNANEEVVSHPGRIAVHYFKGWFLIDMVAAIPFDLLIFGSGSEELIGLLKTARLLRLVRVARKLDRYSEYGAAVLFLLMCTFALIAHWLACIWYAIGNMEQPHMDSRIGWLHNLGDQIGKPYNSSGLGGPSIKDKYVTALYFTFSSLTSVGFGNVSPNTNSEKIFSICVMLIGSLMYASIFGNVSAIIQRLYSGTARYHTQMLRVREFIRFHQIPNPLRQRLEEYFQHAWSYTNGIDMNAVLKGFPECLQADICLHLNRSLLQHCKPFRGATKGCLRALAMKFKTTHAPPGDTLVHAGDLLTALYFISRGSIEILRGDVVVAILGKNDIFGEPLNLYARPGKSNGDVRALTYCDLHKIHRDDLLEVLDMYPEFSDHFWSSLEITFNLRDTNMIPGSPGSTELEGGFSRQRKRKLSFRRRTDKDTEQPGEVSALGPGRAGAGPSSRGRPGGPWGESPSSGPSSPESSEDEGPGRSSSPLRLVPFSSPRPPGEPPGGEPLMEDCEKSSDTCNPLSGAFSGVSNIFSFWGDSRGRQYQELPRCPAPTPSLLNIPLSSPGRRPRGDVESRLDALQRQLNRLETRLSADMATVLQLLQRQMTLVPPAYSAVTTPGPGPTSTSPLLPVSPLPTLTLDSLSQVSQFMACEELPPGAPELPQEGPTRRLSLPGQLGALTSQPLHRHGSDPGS", "experiment": "hERG channel inhibition, in vitro", "type": "biochemical", "conditions": "read-out: hERG IC50"}},
  "note": "pIC50: −log10 of the molar value. “Also recorded” adds a separate entry of the source.",
  "data": [
    {"smiles": "C[C@@H](CO)NC(=O)c1cc(-c2ccc(Cl)cc2)nn(-c2cnn(C)c2)c1=O", "note": "[BAY964]", "values": [
      {"measurement": "toxicological findings", "setting": "[1]; 100 mg/kg, 14 days", "result": "MCHC ↓, TG ↓, liver, spleen"},
      {"measurement": "exposure multiple", "setting": "[1]; 100 mg/kg", "result": 1.9, "unit": "×"},
      {"measurement": "toxicological findings", "setting": "[1]; 300 mg/kg, 14 days", "result": "liver, spleen; hematological changes"},
      {"measurement": "exposure multiple", "setting": "[1]; 300 mg/kg", "result": 3.6, "unit": "×"},
      {"measurement": "toxicological findings", "setting": "[1]; 1000 mg/kg, 14 days", "result": "gastrointestinal, liver, spleen, kidney lesions"},
      {"measurement": "exposure multiple", "setting": "[1]; 1000 mg/kg", "result": 7.0, "unit": "×"},
      {"measurement": "Target organ", "setting": "[1]; 100-1000 mg/kg, 14 days", "result": "liver, spleen, gastrointestinal tract, and kidney; also recorded: Liver, spleen, GI tract, kidney"},
      {"measurement": "pIC50", "setting": "[2]", "result": "< 5.00"}
    ]}
  ]
}
